Results as given in ChEMBL document CHEMBL5058577, “EUbOPEN Chemogenomics Library 2 (Multiplex)” (2022).

Tested on: Fibroblast
Assay: Multiplex assay against human fibroblast
Assay type: toxicity, cell-based
Summary of the method: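 Per cents of healthy-nucleus cells form the tubulin, mitochondrial-mass and membrane-permeability phenotype values. Live cells were stained at seeding with Hoechst33342, BioTracker Green Microtubule Cytoskeleton Dye, MitoTracker Red and Annexin V Alexa Fluor 680. After compound addition they were imaged on a CQ1 microscope at 37°C and 5% CO2, and CellPathfinder machine-learning gating split them into Hoechst high-intensity objects or normal cells, normal cells into healthy, pyknosed or fragmented nuclei, and pyknosed cells into mitotic or apoptotic.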

[1] = 12 h, 1 µM, compound concentration 1 uM, replicate 1
[2] = 12 h, 1 µM, compound concentration 1 uM, replicate 2
[3] = 12 h, 10 µM, compound concentration 10 uM, replicate 1
[4] = 12 h, 10 µM, compound concentration 10 uM, replicate 2
[5] = 24 h, 1 µM, compound concentration 1 uM, replicate 1
[6] = 24 h, 1 µM, compound concentration 1 uM, replicate 2
[7] = 24 h, 10 µM, compound concentration 10 uM, replicate 1
[8] = 24 h, 10 µM, compound concentration 10 uM, replicate 2
[9] = 48 h, 1 µM, compound concentration 1 uM, replicate 1
[10] = 48 h, 1 µM, compound concentration 1 uM, replicate 2
[11] = 48 h, 10 µM, compound concentration 10 uM, replicate 1
[12] = 48 h, 10 µM, compound concentration 10 uM, replicate 2

Cc1cc(NC(=O)NCCN2CCC(O)(Cc3ccccc3)CC2)c2ccccc2n1 [PALOSURAN]
Population Apoptotic (%) [1]: 37% | Population Fragmented Nuclei (%) [1]: 10% | Population Healthy Nuclei (%) [1]: 77% | Population Hoechst High Intensity Objects (%) [1]: 2% | Population Membrane Permeable-Phenotype (%) [1]: 3% | Population Mitochondria Different-Phenotype (%) [1]: 1% | Population Mitotic Cells (%) [1]: 62% | Population Normal (%) [1]: 97% | Population Pyknosed Nuclei (%) [1]: 12% | Population Tubulin-Different-Phenotype (%) [1]: 19% | Total Cell Count [1]: 133 | Population Apoptotic (%) [2]: 40% | Population Fragmented Nuclei (%) [2]: 26% | Population Healthy Nuclei (%) [2]: 44% | Population Hoechst High Intensity Objects (%) [2]: 9% | Population Membrane Permeable-Phenotype (%) [2]: 1% | Population Mitochondria Different-Phenotype (%) [2]: 13% | Population Mitotic Cells (%) [2]: 59% | Population Normal (%) [2]: 90% | Population Pyknosed Nuclei (%) [2]: 28% | Population Tubulin-Different-Phenotype (%) [2]: 46% | Total Cell Count [2]: 143 | Population Apoptotic (%) [3]: 40% | Population Fragmented Nuclei (%) [3]: 14% | Population Healthy Nuclei (%) [3]: 69% | Population Hoechst High Intensity Objects (%) [3]: 1% | Population Membrane Permeable-Phenotype (%) [3]: 0% | Population Mitochondria Different-Phenotype (%) [3]: 13% | Population Mitotic Cells (%) [3]: 59% | Population Normal (%) [3]: 98% | Population Pyknosed Nuclei (%) [3]: 15% | Population Tubulin-Different-Phenotype (%) [3]: 37% | Total Cell Count [3]: 178 | Population Apoptotic (%) [4]: 41% | Population Fragmented Nuclei (%) [4]: 28% | Population Healthy Nuclei (%) [4]: 49% | Population Hoechst High Intensity Objects (%) [4]: 6% | Population Membrane Permeable-Phenotype (%) [4]: 3% | Population Mitochondria Different-Phenotype (%) [4]: 3% | Population Mitotic Cells (%) [4]: 58% | Population Normal (%) [4]: 93% | Population Pyknosed Nuclei (%) [4]: 22% | Population Tubulin-Different-Phenotype (%) [4]: 51% | Total Cell Count [4]: 113 | Population Apoptotic (%) [5]: 53% | Population Fragmented Nuclei (%) [5]: 15% | Population Healthy Nuclei (%) [5]: 73% | Population Hoechst High Intensity Objects (%) [5]: 2% | Population Membrane Permeable-Phenotype (%) [5]: 1% | Population Mitochondria Different-Phenotype (%) [5]: 0% | Population Mitotic Cells (%) [5]: 46% | Population Normal (%) [5]: 97% | Population Pyknosed Nuclei (%) [5]: 10% | Population Tubulin-Different-Phenotype (%) [5]: 17% | Total Cell Count [5]: 129 | Population Apoptotic (%) [6]: 40% | Population Fragmented Nuclei (%) [6]: 27% | Population Healthy Nuclei (%) [6]: 50% | Population Hoechst High Intensity Objects (%) [6]: 6% | Population Membrane Permeable-Phenotype (%) [6]: 14% | Population Mitochondria Different-Phenotype (%) [6]: 21% | Population Mitotic Cells (%) [6]: 60% | Population Normal (%) [6]: 93% | Population Pyknosed Nuclei (%) [6]: 22% | Population Tubulin-Different-Phenotype (%) [6]: 62% | Total Cell Count [6]: 119 | Population Apoptotic (%) [7]: 42% | Population Fragmented Nuclei (%) [7]: 14% | Population Healthy Nuclei (%) [7]: 77% | Population Hoechst High Intensity Objects (%) [7]: 1% | Population Membrane Permeable-Phenotype (%) [7]: 0% | Population Mitochondria Different-Phenotype (%) [7]: 8% | Population Mitotic Cells (%) [7]: 57% | Population Normal (%) [7]: 98% | Population Pyknosed Nuclei (%) [7]: 8% | Population Tubulin-Different-Phenotype (%) [7]: 37% | Total Cell Count [7]: 178 | Population Apoptotic (%) [8]: 60% | Population Fragmented Nuclei (%) [8]: 30% | Population Healthy Nuclei (%) [8]: 47% | Population Hoechst High Intensity Objects (%) [8]: 3% | Population Membrane Permeable-Phenotype (%) [8]: 3% | Population Mitochondria Different-Phenotype (%) [8]: 1% | Population Mitotic Cells (%) [8]: 40% | Population Normal (%) [8]: 96% | Population Pyknosed Nuclei (%) [8]: 22% | Population Tubulin-Different-Phenotype (%) [8]: 48% | Total Cell Count [8]: 117 | Population Apoptotic (%) [9]: 50% | Population Fragmented Nuclei (%) [9]: 16% | Population Healthy Nuclei (%) [9]: 72% | Population Hoechst High Intensity Objects (%) [9]: 3% | Population Membrane Permeable-Phenotype (%) [9]: 0% | Population Mitochondria Different-Phenotype (%) [9]: 2% | Population Mitotic Cells (%) [9]: 50% | Population Normal (%) [9]: 96% | Population Pyknosed Nuclei (%) [9]: 11% | Population Tubulin-Different-Phenotype (%) [9]: 15% | Total Cell Count [9]: 126 | Population Apoptotic (%) [10]: 61% | Population Fragmented Nuclei (%) [10]: 42% | Population Healthy Nuclei (%) [10]: 44% | Population Hoechst High Intensity Objects (%) [10]: 7% | Population Membrane Permeable-Phenotype (%) [10]: 14% | Population Mitochondria Different-Phenotype (%) [10]: 14% | Population Mitotic Cells (%) [10]: 38% | Population Normal (%) [10]: 92% | Population Pyknosed Nuclei (%) [10]: 13% | Population Tubulin-Different-Phenotype (%) [10]: 61% | Total Cell Count [10]: 149 | Population Apoptotic (%) [11]: 55% | Population Fragmented Nuclei (%) [11]: 19% | Population Healthy Nuclei (%) [11]: 69% | Population Hoechst High Intensity Objects (%) [11]: 5% | Population Membrane Permeable-Phenotype (%) [11]: 0% | Population Mitochondria Different-Phenotype (%) [11]: 10% | Population Mitotic Cells (%) [11]: 44% | Population Normal (%) [11]: 94% | Population Pyknosed Nuclei (%) [11]: 10% | Population Tubulin-Different-Phenotype (%) [11]: 36% | Total Cell Count [11]: 186 | Population Apoptotic (%) [12]: 61% | Population Fragmented Nuclei (%) [12]: 38% | Population Healthy Nuclei (%) [12]: 44% | Population Hoechst High Intensity Objects (%) [12]: 2% | Population Membrane Permeable-Phenotype (%) [12]: 2% | Population Mitochondria Different-Phenotype (%) [12]: 6% | Population Mitotic Cells (%) [12]: 38% | Population Normal (%) [12]: 97% | Population Pyknosed Nuclei (%) [12]: 16% | Population Tubulin-Different-Phenotype (%) [12]: 61% | Total Cell Count [12]: 112
